Experimental data: publication PMC8489793 (ACS chemical biology, 2019)
Entries after “also recorded” stand apart in the source; their conditions may differ.

Tests used:
[1] = system: MCF-10 and MCF-7 cell lines; assay: cell viability; type: cell-based, human
Procedure, shortened: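 Test compound combined with exogenously added transition metal ions. Viability read as cellular ATP content after 24 h of treatment. Mean and SEM of three replicates, each normalized to its respective control.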

MCF-7 cells [2] = assay: intracellular Zn^2+ by FluoZin-3 and flow cytometry; type: cell-based, human
Procedure, shortened: (§1)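 Intracellular free Zn2+ measured by FluoZin-3 staining and flow cytometry after 1, 3, 24 or 48 h of treatment with test compound, with or without ZnSO4. For MCF-7, an extra 24 h arm included actinomycin D to block transcription. Mean and SEM of three replicates, compared with control.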

MCF-10A cells [3] = assay: cellular proliferation by EdU incorporation; type: cell-based, human; settings: 6 h
Procedure, shortened: (§2)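 Proliferation measured as percent EdU incorporation after 6 h with test compound (30 μM) and/or ZnSO4 (30 μM). Mean and SEM of three experimental replicates; compared against control.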

MCF-10A cells [4] = assay: total cellular Zn^2+ by ICP-AES; type: cell-based, human; settings: cotreatment with Zn^2+
Procedure, shortened: (§3)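 Total cellular zinc determined by inductively coupled plasma atomic emission spectroscopy after 3 h treatment with test compound alone or together with ZnSO4.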

[5] = system: PyMT primary tumor organoids; assay: 3D primary tumor organoid culture; type: cell-based; settings: 144 h
Procedure, shortened: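 PyMT mouse tumor cells embedded as organoids in Matrigel and cultured 144 h. Test compound and/or ZnSO4, or vehicle, present from 48 h to the end. Final staining with Hoechst, calcein AM (live) and SYTOX Orange (dead), then imaged.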

MCF-10A cells [6] = assay: long-term colony formation after 24 h treatment; type: cell-based, human; settings: 24 h treatment then 3 weeks without compound
Procedure, shortened: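 Cells treated 24 h, then cultured 21 days in compound-free medium. Surviving colonies stained with crystal violet and quantified. Mean and SD of four replicates.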

MCF-10A [7] = assay: cell death by propidium iodide staining and flow cytometry; type: cell-based, human
Procedure, shortened: (§4)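 Cells treated 24 h with test compound combined with ZnSO4, then stained with propidium iodide and analysed by flow cytometry. Mean and SEM of three replicates, normalized to the control sample.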

[8] = system: caspase 3/7, 8, or 9 activity in T47D, MDA-MB-231, and MCF-10A; assay: quantification of caspase activity; type: cell-based, human; settings: 6 or 72 h
Procedure, shortened: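 Caspase activity quantified after 6 or 72 h exposure to test compound with ZnSO4; staurosporine used as positive control. Mean and SD of three replicates.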

MCF-10A cells [9] = assay: intracellular Zn^2+ by FluoZin-3 and flow cytometry; type: cell-based, human
Procedure, shortened: as §1

[10] = system: metal trafficking genes in MCF-10A cells; assay: RT-PCR of metal trafficking gene induction; type: cell-based, human; settings: ZNA 30 μM, 3 or 24 h, normalized to GAPDH
Procedure, shortened: (§5)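 Real-time PCR of metal trafficking gene induction after 3 or 24 h exposure to test compound at 30 μM, run in quadruplicate.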

[11] = system: MT1 and MT2 in renal and hepatic tissue; assay: RT-PCR of metallothionein expression in tissue of treated mice; type: in vivo; settings: 100 mg/kg intraperitoneal, nontumor bearing FVB/NJ mice
Procedure, shortened: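 Nontumor-bearing FVB/NJ mice received 100 mg/kg test compound intraperitoneally or vehicle, and were sampled 3 or 24 h later. MT1 and MT2 expression in kidney and liver was measured by real-time PCR, normalised to β-actin and expressed relative to controls.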

MCF-7 cells [12] = assay: cell death by propidium iodide staining and flow cytometry; type: cell-based, human; settings: cotreatment with ZnSO4, within 24 h
Procedure, shortened: as §4

MCF-7 cells [13] = assay: cellular proliferation by EdU incorporation; type: cell-based, human; settings: 6 h
Procedure, shortened: as §2

[14] = system: primary mouse mammary epithelial cells (MECs) organoids; assay: 3D organoid model of normal mammary growth and branching morphogenesis; type: cell-based; settings: for delay in branching morphogenesis: single agent; for organoids killed: 3D branching assay
Procedure, shortened: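 Primary mouse mammary epithelial cells embedded in Matrigel and stimulated to branch with FGF2. Test compound and/or ZnSO4, or vehicle, added from 48 h. At 144 h, organoids stained with Hoechst (nuclei), calcein AM (live) and SYTOX Orange (dead), then imaged.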

cancer cells = assay: long-term colony formation after 24 h treatment; type: cell-based, human; settings: 24 h treatment then 3 weeks without compound
Procedure, shortened: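 Cells were exposed to test compound for 24 h, then grown in compound-free medium for 21 days. Colonies were stained with crystal violet and quantified, and the mean and standard deviation of four replicates were reported.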

[15] = system: malignant pleural effusion cells (PE1005339); assay: 12-point dose–response assay in malignant pleural effusion cells; type: cell-based, human; settings: PE1005339 tumor cells; 12-point dose–response; 4 days
Procedure, shortened: (§6)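 Dose–response after 4 days of treatment in immortalized primary human mammary epithelial cells (hTERT-HMEC) or in primary metastatic, chemoresistant breast cancer cells from a patient's malignant pleural effusion. A 12-point series is stated for the effusion cells. Mean and SD of three replicates.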

[16] = system: metal trafficking genes in MCF-7 cells; assay: RT-PCR of metal trafficking gene induction; type: cell-based, human; settings: ZNA 30 μM, 3 or 24 h, normalized to GAPDH
Procedure, shortened: as §5

[17] = system: cytosolic cathepsin in MCF-7 cells; assay: cytosolic cathepsin activity / cytoplasmic fractionation; type: cell-based, human
Procedure, shortened: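 Cells given test compound plus ZnSO4 for 6 h. Cytoplasmic cathepsin activity then measured with an enzymatic assay and expressed as mean activity relative to control. SEM of three experimental replicates.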

[18] = system: MCF-7, T47D, and MDA-MB231 breast cancer cell lines; assay: dose–response assays in breast cancer cell lines; type: cell-based, human; settings: malignant cell lines; 5 days
Procedure, shortened: (§7)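 Viability dose–response after 5 days of treatment in untransformed MCF-10A cells and in MCF-7, T47D and MDA-MB-231 breast cancer lines. Mean and SD of three replicates.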

PyMT mammary tumors = assay: transplanted PyMT mouse mammary tumor model; type: in vivo
Procedure, shortened: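 PyMT-expressing mouse mammary cells were transplanted into the fat pads of 3-week-old female FVB mice. Tumour-bearing mice were assigned to four groups for 21 days: test compound 100 mg/kg i.p. once daily, 25 mM ZnSO4 continuously in drinking water, both, or PBS i.p. once daily. Mice were euthanised at 2 cm tumour diameter, and Kaplan–Meier survival analysis was used.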

MCF-10A and MCF-7 cells = assay: evaluation of focused library; type: cell-based, human; settings: MCF-7 versus MCF-10A; listed as compound 4
Procedure, shortened: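 MCF-7 breast cancer and untransformed MCF-10A mammary epithelial cells were given a range of test compound concentrations to generate dose–response curves. MCF-7 EC50 was the mean of three replicates. ΔAUC was the difference in area under the curve between MCF-7 and MCF-10A.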

MCF-7 cells [19] = assay: FluoZin-3 and LysoTracker colocalization; type: cell-based, human; settings: ZNA (30 μM) and ZnSO4 (30 μM), 2 h
Procedure, shortened: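 Cells exposed 2 h to test compound (30 μM) and/or ZnSO4 (30 μM). Costained with FluoZin-3 (zinc), LysoTracker (lysosomes) and Hoechst, then imaged by fluorescence microscopy. Overlap of FluoZin-3 and LysoTracker signals quantified.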

MCF-10A [20] = assay: dose–response assay in untransformed mammary epithelial cell line; type: cell-based, human; settings: 5 days
Procedure, shortened: as §7

[21] = system: transformed and untransformed cell types; type: cell-based; settings: ZNA (30 μM) or clioquinol (30 μM) with ZnSO4; propidium iodide
MCF-7 cells [22] = assay: total cellular Zn^2+ by ICP-AES; type: cell-based, human; settings: 3 h, ZNA or ZNA/ZnSO4
Procedure, shortened: as §3

hTERT-HMEC = assay: dose–response assay in immortalized mammary epithelial cells; type: cell-based, human; settings: therapeutic window; hTERT-HMEC per Figure 2C; 4 days
Procedure, shortened: as §6

[23] = system: untransformed mouse MECs and MCF-10A cells, in comparison to MCF-7 cells; assay: intracellular Zn^2+ by FluoZin-3, comparison of zinc interactors; type: cell-based; settings: 3 h, absence of exogenous Zn^2+
[24] = system: primary metastatic tumor cells derived from malignant pleural effusions (PEs) of breast cancer patients; settings: 10 μM; PE cells; cited from earlier work
[25] = system: immortalized human mammary epithelial cells (hTERT-HMEC); settings: 10 μM; cited from earlier work
[26] = system: epidermal growth factor (EGF)-stimulated DNA synthesis; settings: cited from earlier work
[27] = system: transformed and untransformed cells; assay: cell viability; type: cell-based; settings: 48 h; ATP quantification
[28] = system: a variety of cancer cell lines; settings: read-out: IC50s; cited from earlier work

COc1ccc(-c2c(Cc3ccccc3)[nH]/c(=N\C(=O)c3ccccc3F)n2C)cc1 [ZNA, zinaamidole A]
effect on cell viability in combination with Zn^2+ ([1]; MCF-10A and MCF-7, 24 h, ATP): highly synergistic and cancer selective | effect on cell viability in cotreatment with Cu^2+ ([1]; MCF-10 and MCF-7, 24 h, ATP): nonselective cell death | effect on cell viability with Ni, Co, and Mn compared to ZNA alone ([1]; broader series of metals): minimal changes in cell viability | effect on cell viability in combination with Fe^2+ ([1]; untransformed and transformed cell lines, 24 h, ATP): relatively little effect | intracellular Zn^2+ on cotreatment with Actinomycin D versus ZNA-alone (MCF-7 cells [2]; 24 h, with ACTD): statistically significant increase | increase in FluoZin-3 fluorescence (intracellular Zn^2+) (MCF-7 cells [2]; 48 h, no exogenous Zn^2+): 13 fold | intracellular Zn^2+ concentration (FluoZin-3) (MCF-7 cells [2]; in the presence of 30 μM Zn^2+, 3 h): 170 times | EdU incorporation (MCF-10A cells [3]; ZNA (30 μM)/ZnSO4 (30 μM)): only partially inhibiting | EdU incorporation (MCF-10A cells [3]; ZNA alone 30 μM): only a partial reduction | total cellular Zn^2+ (ICP-AES) (MCF-10A cells [4]): below detectable levels | organoids with strong cell extrusion phenotype ([5]; ZNA-alone): about 70% | organoids to which treatment was cytotoxic ([5]; ZNA/ZnSO4 cotreatment): over 80% | effect on long-term proliferative potential (colonies) (MCF-10A cells [6]): greatly attenuated | cell death (MCF-10A [7]; ZNA alone, 24 h): unaffected | cell death (MCF-10A [7]; combination with ZnSO4, 24 h): unaffected | caspase 3/7, 8, or 9 activity ([8]; ZNA alone, MDA-MB-231, MCF-10A): either minimal or not observed | caspase 3/7, 8, or 9 activity ([8]; ZNA/ZnSO4, MDA-MB-231, MCF-10A): either minimal or not observed | increase in intracellular Zn^2+ (FluoZin-3) (MCF-10A cells [9]; 48 h, no exogenous Zn^2+): 2 fold | intracellular Zn^2+ level versus vehicle control (FluoZin-3) (MCF-10A cells [9]; cotreatment with Zn^2+): less than 10 fold | metal trafficking gene expression [10]: 5 fold | MT1 and MT2 expression versus control treated mice ([11]; 3 h): increased | MT1 and MT2 expression ([11]; 24 h): decreased | cell death (MCF-7 cells [12]): > 80% | EdU incorporation (MCF-7 cells [13]; ZNA (30 μM)/ZnSO4 (30 μM)): complete block | EdU incorporation (MCF-7 cells [13]; ZNA alone 30 μM): only a partial reduction | organoids healthy with no visible extruding cells ([14]; combination ZNA/ZnSO4, 144 h): Greater than 60% | organoids with either full or partial branching ([14]; combination ZNA/ZnSO4, 144 h): approximately 90% | delay in branching morphogenesis [14]: 24 h | long-term proliferative potential (colonies) (cancer cells): significantly affected long-term proliferative potential | EC50 [15]: 4.12 µM | metal trafficking gene expression [16]: 75 fold | cytosolic cathepsin activity ([17]; MCF-7, combination of ZNA and ZnSO4, 6 h): significant increase | cytosolic cathepsins B, D, and L relative to untreated cells ([17]; MCF-7s, ZNA/ZnSO4, cytoplasmic fractionation): increase | cell viability [18]: decreased cell viability | survival versus control-treated or ZnSO4-only groups (PyMT mammary tumors; ZNA 100 mg/kg i.p. once a day plus 25 mM ZnSO4 in drinking water, 21 days): significant survival advantage | general toxicity, adverse reactions, body weight (PyMT mammary tumors; ZNA 100 mg/kg i.p. once a day, 21 days): no general toxicity, adverse reactions, or decreases in body weight | survival versus control-treated or ZnSO4-only groups (PyMT mammary tumors; ZNA alone 100 mg/kg i.p. once a day for 21 days): significant survival advantage | general toxicity, adverse reactions, body weight (PyMT mammary tumors; combination of ZNA and ZnSO4, 21 days): no general toxicity, adverse reactions, or decreases in body weight | potency and selectivity (EC50 in MCF-7, ΔAUC between MCF-7 and MCF-10A) (MCF-10A and MCF-7 cells): significant increase in potency and selectivity; also recorded: greatest balance of potency and selectivity | FluoZin-3 and LysoTracker overlap (MCF-7 cells [19]): significant increase | sensitivity (cell viability) (MCF-10A [20]): reduced sensitivity | cytotoxic effect of combination with ZnSO4, time-course [21]: only observed in the transformed cell line | total cellular Zn^2+ (ICP-AES) (MCF-7 cells [22]): increase in total cellular Zn^2+ | IC50 (hTERT-HMEC): > 100 µM

O=S(=O)([O-])[O-].[Zn+2] [ZnSO4]
delay in branching morphogenesis [14]: 24 h

naamidine A
intracellular Zn^2+ levels (FluoZin-3) [23]: decreased or unchanged | decrease in cell viability [24]: 100% | decrease in cell viability [25]: 100% | organoids killed ([14]; compound alone): 100% | effect of exogenous ZnSO4 on cytotoxic effects in organoids ([14]; with exogenous ZnSO4): rescued the cytotoxic effects | inhibition of EGF-stimulated DNA synthesis [26]: submicromolar

Oc1c(I)cc(Cl)c2cccnc12 [clioquinol]
intracellular Zn^2+ levels (FluoZin-3) [23]: increase in intracellular Zn^2+ | toxicity of combination with ZnSO4 [27]: toxic to both transformed and untransformed cells | organoids killed ([14]; compound alone): 100% | organoids killed ([14]; with ZnSO4): 100% | cytotoxic effect of combination with ZnSO4, time-course [21]: cytotoxic toward all cell types tested | IC50 [28]: 5 to 50 µM
